Measured values as given in publication PMC6745892 (Journal of Medicinal Chemistry, 2019).

Columns and labels:
[1] = molecular target: T1, DAGL-α (Mus musculus, UniProt Q6WQJ1); assay type: biochemical; details: ratio of kinact versus KT109 and DH376
T1 sequence (Q6WQJ1 1-1044): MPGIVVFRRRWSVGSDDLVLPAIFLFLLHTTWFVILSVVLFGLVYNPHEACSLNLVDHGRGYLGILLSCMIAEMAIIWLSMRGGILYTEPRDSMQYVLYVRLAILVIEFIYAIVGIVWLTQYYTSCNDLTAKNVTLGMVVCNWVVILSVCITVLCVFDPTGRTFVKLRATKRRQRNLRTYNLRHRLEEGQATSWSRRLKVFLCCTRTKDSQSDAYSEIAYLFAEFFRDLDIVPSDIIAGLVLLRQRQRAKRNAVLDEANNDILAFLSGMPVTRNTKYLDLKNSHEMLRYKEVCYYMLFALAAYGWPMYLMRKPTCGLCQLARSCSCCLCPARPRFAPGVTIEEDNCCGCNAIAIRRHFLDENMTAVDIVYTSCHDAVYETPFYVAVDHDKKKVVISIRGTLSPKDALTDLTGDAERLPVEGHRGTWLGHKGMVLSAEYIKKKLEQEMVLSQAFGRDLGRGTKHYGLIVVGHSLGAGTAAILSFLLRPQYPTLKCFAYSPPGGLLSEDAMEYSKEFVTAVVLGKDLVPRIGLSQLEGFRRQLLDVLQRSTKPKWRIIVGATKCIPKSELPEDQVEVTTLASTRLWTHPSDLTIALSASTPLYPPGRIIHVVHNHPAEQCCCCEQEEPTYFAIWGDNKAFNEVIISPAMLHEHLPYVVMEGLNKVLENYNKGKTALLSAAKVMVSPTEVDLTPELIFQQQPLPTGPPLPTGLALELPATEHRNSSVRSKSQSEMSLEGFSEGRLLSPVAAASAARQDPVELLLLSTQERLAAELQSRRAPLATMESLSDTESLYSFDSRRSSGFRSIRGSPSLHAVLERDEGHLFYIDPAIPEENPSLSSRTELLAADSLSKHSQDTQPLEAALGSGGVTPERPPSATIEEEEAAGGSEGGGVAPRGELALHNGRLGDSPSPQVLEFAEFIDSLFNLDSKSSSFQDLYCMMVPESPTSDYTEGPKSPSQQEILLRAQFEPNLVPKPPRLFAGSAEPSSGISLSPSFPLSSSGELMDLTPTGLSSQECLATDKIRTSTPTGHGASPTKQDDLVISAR

[2] = molecular target: T2, mDAGL-α (Mus musculus, UniProt Q6WQJ1); experiment: Standard PNP-butyrate surrogate substrate assay; assay type: biochemical
T2 sequence (Q6WQJ1 1-1044): T1 sequence (Q6WQJ1 1-1044)
Outline: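 Membrane fraction of HEK293T cells transiently transfected with mDAGL-α, 0.05 μg/μL final, in 50 mM Hepes pH 7.2. Inhibitor in DMSO preincubated 20 min, then PNP-butyrate added (0.3 mM final; 5% DMSO final). OD 420 nm read after 30 min at 20 °C. Data corrected for 10 μM THL background and normalized to DMSO control. N = 2, n = 2; plates kept if Z′ > 0.6.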

inactivation rate (kinact) times higher than for KT109 and DH376 [1]	potency in the standard surrogate substrate assay (in words) [2]	SMILES
2–3 times	low nanomolar	O=C(N1CCCC[C@@H]1Cc1ccccc1)n1ncc(C(O)(c2ccc(F)cc2)c2ccc(F)cc2)n1 [Compound 1, (R)-(2-Benzylpiperidin-1-yl)(4-(bis(4-fluorophenyl)(hydroxy)methyl)-2H-1,2,3-triazol-2-yl)methanone]
2–3 times	low nanomolar	O=C(N1CCCC[C@@H]1Cc1ccccc1)n1cc(C(O)(c2ccc(F)cc2)c2ccc(F)cc2)nn1 [Compound 2, (R)-(2-Benzylpiperidin-1-yl)(4-(bis(4-fluorophenyl)(hydroxy)methyl)-1H-1,2,3-triazol-1-yl)methanone]
